Measurements: ChEMBL document CHEMBL1150854, “New prenylated bi- and tricyclic phloroglucinol derivatives from Hypericum papuanum” (J Nat Prod, 2001)
In brackets after ≈: the same amount, converted by molar mass. Activity calls are given as the source filed them. The calls are words filed in the database; no cut-off is given here.

How the values were obtained:
[1] = tested on: Staphylococcus epidermidis; test: Antibacterial activity against Staphylococcus epidermidis ATCC 12228 by doubling dilution method; assay type: functional
Summary of the method: (§1)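 Doubling (twofold) broth dilution of pure compounds, modified from an earlier published procedure. Gram-positive strains: B. cereus ATCC 10702, S. epidermidis ATCC 12228, M. luteus ATCC 9341. Read-out is MIC in μg/mL. Chloramphenicol served as positive control.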

[2] = tested on: Bacillus cereus; test: Antibacterial activity against Bacillus cereus ATCC 10702 by doubling dilution method; assay type: functional; summary of the method: as §1
[3] = tested on: KB; test: Cytotoxicity against human KB cells; assay type: functional, cell-based
Summary of the method: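 KB cells (ATCC CCL 17, human nasopharyngeal carcinoma), run by the method of earlier published work. Each test done at least in triplicate. Value given as IC50 in μg/mL. Podophyllotoxin served as positive control.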

[4] = tested on: Micrococcus luteus; test: Antibacterial activity against Micrococcus luteus ATCC 9341 by doubling dilution method; assay type: functional; summary of the method: as §1
[5] = Bacillus cereus, ATCC 10702, read-out: MIC
[6] = Homo sapiens, KB, read-out: IC50
[7] = Staphylococcus epidermidis, ATCC 12228, read-out: MIC

MIC [2, 5] [µg/mL] | MIC [1, 7] [µg/mL] | Compound | Activity [1] | IC50 [3, 6] [µg/mL] | also measured
64 (≈ 155 µM) | – | CC(C)=CC[C@@H]1C[C@]2(C)C(=O)[C@@](C(=O)C(C)C)(C(=O)C3=C2OC(C)(C)C=C3)C1(C)C [PAPUAFORIN A] | inactive | 7.5 (≈ 18.2 µM) | –
– | – | CC(C)=CCC1(C)C(=O)C(C(=O)C(C)C)=C(O)C2=C1OC(C)(C)C=C2 (stereo in doubt; 7) | inactive | – | –
– | – | COc1cc([C@@H]2c3cc4c(cc3[C@H](O)[C@H]3COC(=O)[C@H]23)OCO4)cc(OC)c1OC [PODOFILOX] | – | 0.006 (≈ 0.0145 µM) | –
– | – | CC(C)=CCC1(C)C(=O)C(C(=O)C(C)C)=C(O)C2=C1OC(C)(C)C=C2 (stereo in doubt; 7a) | inactive | – | –
– | – | CCC(=O)C1=C(O)C2=C(OC(C)(C)C=C2)C(C)(CC=C(C)C)C1=O (stereo in doubt; 6) [HYPERGUINONE A] | – | – | MIC [1]: 32 µg/mL (≈ 96.8 µM); MIC [2]: 32 µg/mL (≈ 96.8 µM)
32 (≈ 96.8 µM) | 32 (≈ 96.8 µM) | CCC(=O)C1=C(O)C2=C(OC(C)(C)C=C2)C(C)(CC=C(C)C)C1=O (stereo in doubt; 6a) [HYPERGUINONE A] | – | – | –
128 (≈ 259 µM) | – | CCC(C)C(=O)[C@]12C(=O)C3=C(OC(C)(C)C=C3)[C@](C)(C[C@@H](CC=C(C)C)[C@]1(C)CCC=C(C)C)C2=O (stereo partly specified) [PAPUAFORIN D] | inactive | 6.6 (≈ 13.3 µM) | –
32 (≈ 92.9 µM) | – | CC(C)=CCC1(C)C(=O)C(C(=O)C(C)C)=C(O)C2=C1OC(C)(C)C=C2 (stereo in doubt; 7a) [HYPERGUINONE B] | – | 13 (≈ 37.7 µM) | –
2 (≈ 6.19 µM) | 4 (≈ 12.4 µM) | O=C(N[C@H](CO)[C@H](O)c1ccc([N+](=O)[O-])cc1)C(Cl)Cl [CHLORAMPHENICOL] | – | – | MIC [4]: 2 µg/mL (≈ 6.19 µM)
– | – | CC(C)=CCC1(C)C(=O)C(C(=O)C(C)C)=C(O)C2=C1OC(C)(C)C=C2 (stereo in doubt; 7) [HYPERGUINONE B] | – | – | MIC [2]: 32 µg/mL (≈ 92.9 µM); IC50 ([3]; kb): 13 µg/mL (≈ 37.7 µM)
64 (≈ 150 µM) | – | CCC(C)C(=O)[C@]12C(=O)C3=C(OC(C)(C)C=C3)[C@](C)(C[C@@H](CC=C(C)C)C1(C)C)C2=O (stereo partly specified) [PAPUAFORIN C] | inactive | 4.9 (≈ 11.5 µM) | MIC [4]: 32 µg/mL (≈ 75 µM)
8 (≈ 19.3 µM) | 8 (≈ 19.3 µM) | CC(C)=CC[C@@H]1C[C@@]2(C)C(=O)[C@](CC=C(C)C)(C(=O)C(C(=O)C(C)C)=C2O)C1(C)C (stereo in doubt; 8) | – | – | MIC [4]: 16 µg/mL (≈ 38.6 µM); IC50 ([3]; kb): 3.2 µg/mL (≈ 7.72 µM)
64 (≈ 133 µM) | 32 (≈ 66.6 µM) | CC(C)=CCC[C@@]1(C)[C@H](CC=C(C)C)C[C@]2(C)C(=O)[C@@]1(C(=O)C(C)C)C(=O)C1=C2OC(C)(C)C=C1 [PAPUAFORIN E] | – | 5.6 (≈ 11.6 µM) | –
